Experimental data reported in ChEMBL document CHEMBL1153861, “Synthesis, optimization and structure-activity relationships of 3,5-disubstituted isoxazolines as new anti-tuberculosis agents” (2009).
In brackets after ≈: the same amount, converted by molar mass. Activity calls are given as the source filed them. No cut-off for these calls is given here.

Tests used:
[1] = test system: Mycobacterium tuberculosis; experiment: Antitubercular activity against Mycobacterium tuberculosis H37Rv; type: functional
Method in brief: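 Broth microdilution against M. tuberculosis H37Rv; MIC read by visual inspection of growth.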

[2] = test system: Staphylococcus aureus; experiment: Antimicrobial activity against Staphylococcus aureus; type: functional, organism-based
[3] = test system: Streptococcus pneumoniae; experiment: Antimicrobial activity against Streptococcus pneumoniae; type: functional, organism-based
[4] = test system: Escherichia coli; experiment: Antimicrobial activity against Escherichia coli; type: functional, organism-based

Row | Compound | MIC [1] | Activity [2] | Activity [3] | Activity [4]
1 | CCOC(=O)C1=NOC(c2ccc(-c3noc(-c4ccccc4)n3)cc2)C1 (stereo not drawn) | 3.12 µg/mL (≈ 8.6 µM) | inactive | inactive | inactive
2 | CCOC(=O)C1=NOC(c2ccc(-c3ccc(OC)c(F)c3)cc2)C1 (stereo not drawn) | 3.12 µg/mL (≈ 9.1 µM) | inactive | inactive | inactive
3 | CC(C)COC(=O)N1CCN(c2ccc(C3CC(C(=O)O)=NO3)cc2)CC1 (stereo not drawn) | > 200 µg/mL | inactive | inactive | inactive
4 | CCOC(=O)C1=NOC(c2ccc(N3CCN(C(=O)NC(C)C)CC3)cc2)C1 (stereo not drawn) | 12.5 µg/mL (≈ 32.2 µM) | inactive | inactive | inactive
5 | CCCCCCNC(=O)N1CCN(c2ccc(C3CC(C(=O)O)=NO3)cc2)CC1 (stereo not drawn) | > 200 µg/mL | inactive | inactive | inactive
6 | CCOC(=O)C1=NOC(c2ccc(N3CCOCC3)cc2)C1 (stereo not drawn) | > 200 µg/mL | inactive | inactive | inactive
7 | COC(=O)C1=NOC(c2ccc(N3CCN(Cc4ccccc4)CC3)cc2)C1 (stereo not drawn) | 1.56 µg/mL (≈ 4.11 µM) | inactive | inactive | inactive
8 | NC(=O)C1=NOC(c2ccc(N3CCN(Cc4ccccc4)CC3)cc2)C1 (stereo not drawn) | 200 µg/mL (≈ 549 µM) | inactive | inactive | inactive
9 | CCCNC(=O)N1CCN(c2ccc(C3CC(C(=O)OCC)=NO3)cc2)CC1 (stereo not drawn) | 25 µg/mL (≈ 64.4 µM) | inactive | inactive | inactive
10 | C=CCOC(=O)N1CCN(c2ccc(C3CC(C(=O)OCC)=NO3)cc2)CC1 (stereo not drawn) | 0.8 µg/mL (≈ 2.06 µM) | inactive | inactive | inactive
11 | NCC1=NOC(c2ccc(N3CCN(Cc4ccccc4)CC3)cc2)C1 (stereo not drawn) | 200 µg/mL (≈ 571 µM) | inactive | inactive | inactive
12 | CCOC(=O)C1=NOC(c2ccc(-c3ccc(C=O)cc3)cc2)C1 (stereo not drawn) | 6.25 µg/mL (≈ 19.3 µM) | inactive | inactive | inactive
13 | CCOC(=O)C1=NOC(c2ccc(N3CCN(C(=O)OC)CC3)cc2)C1 (stereo not drawn) | 1.56 µg/mL (≈ 4.32 µM) | inactive | inactive | inactive
14 | NNC(=O)C1=NOC(c2ccc(N3CCN(Cc4ccccc4)CC3)cc2)C1 (stereo not drawn) | 50 µg/mL (≈ 132 µM) | inactive | inactive | inactive
15 | C=CCN1CCN(c2ccc(C3CC(C(=O)OCC)=NO3)cc2)CC1 (stereo not drawn) | 6.25 µg/mL (≈ 18.2 µM) | inactive | inactive | inactive
16 | OCC1=NOC(c2ccc(N3CCOCC3)cc2)C1 (stereo not drawn) | > 200 µg/mL | inactive | inactive | inactive
17 | O=C([O-])C1=NOC(c2ccc(N3CCN(Cc4ccccc4)CC3)cc2)C1.[Li+] (stereo not drawn) | 100 µg/mL |  |  | 
18 | O=C(O)C1=NOC(c2ccc(N3CCN(Cc4ccccc4)CC3)cc2)C1 (stereo not drawn) [listing 1 of 2 here] | > 200 µg/mL |  |  | 
19 | CCOC(=O)C1=NOC(c2ccc(N3CCN(Cc4ccc([N+](=O)[O-])cc4)CC3)cc2)C1 (stereo not drawn) | 0.8 µg/mL (≈ 1.82 µM) | inactive | inactive | inactive
20 | [N-]=[N+]=NCC1=NOC(c2ccc(N3CCOCC3)cc2)C1 (stereo not drawn) | 200 µg/mL (≈ 696 µM) | inactive | inactive | inactive
21 | CCOC(=O)C1=NOC(c2ccc(N3CCN(C(=O)OCC)CC3)cc2)C1 (stereo not drawn) | 1.56 µg/mL (≈ 4.16 µM) | inactive | inactive | inactive
22 | CCOC(=O)C1=NOC(c2ccc(-c3ncon3)cc2)C1 (stereo not drawn) | 50 µg/mL (≈ 174 µM) | inactive | inactive | inactive
23 | CCOC(=O)C1=NOC(c2ccc(N3CCN(C(=O)Nc4ccccc4)CC3)cc2)C1 (stereo not drawn) | 6.25 µg/mL (≈ 14.8 µM) | inactive | inactive | inactive

Row | Compound | MIC [1] | Activity [2] | Activity [3] | Activity [4]
24 | CCOC(=O)C1=NOC(c2ccc(N3CCN(Cc4ccccc4)CC3)cc2)C1 (stereo not drawn) | 1.56 µg/mL (≈ 3.96 µM) | inactive | inactive | inactive
25 | NCC1=NOC(c2ccc(N3CCOCC3)cc2)C1 (stereo not drawn) | > 200 µg/mL | inactive | inactive | inactive
26 | CCOC(=O)C1=NOC(c2ccc(N3CCN(C(=O)OC(C)(C)C)CC3)cc2)C1 (stereo not drawn) | 0.8 µg/mL (≈ 1.98 µM) | inactive | inactive | inactive
27 | CCCCOC(=O)N1CCN(c2ccc(C3CC(C(=O)O)=NO3)cc2)CC1 (stereo not drawn) | > 200 µg/mL | inactive | inactive | inactive
28 | CCOC(=O)C1=NOC(c2ccc(N3CCCCC3)cc2)C1 (stereo not drawn) | 6.25 µg/mL (≈ 20.7 µM) | inactive | inactive | inactive
29 | CC(=O)NCC1=NOC(c2ccc(N3CCOCC3)cc2)C1 (stereo not drawn) | > 200 µg/mL | inactive | inactive | inactive
30 | CCOC(=O)C1=NOC(c2ccc(N3CCN(C(=O)OCC(C)C)CC3)cc2)C1 (stereo not drawn) | 0.8 µg/mL (≈ 1.98 µM) | inactive | inactive | inactive
31 | CCCCCCNC(=O)N1CCN(c2ccc(C3CC(C(=O)OCC)=NO3)cc2)CC1 (stereo not drawn) | 0.4 µg/mL (≈ 0.929 µM) | inactive | inactive | inactive
32 | OCC1=NOC(c2ccc(N3CCN(Cc4ccccc4)CC3)cc2)C1 (stereo not drawn) | 200 µg/mL (≈ 569 µM) | inactive | inactive | inactive
33 | CCOC(=O)C1=NOC(c2ccc(N3CCC(Oc4ccc(OC(F)(F)F)cc4)CC3)cc2)C1 (stereo not drawn) | 25 µg/mL (≈ 52.3 µM) | inactive | inactive | inactive
34 | CCOC(=O)C1=NOC(c2ccc(N3CCN(C(=O)NCCc4ccccc4)CC3)cc2)C1 (stereo not drawn) | 0.8 µg/mL (≈ 1.78 µM) | inactive | inactive | inactive
35 | CCCCOC(=O)N1CCN(c2ccc(C3CC(C(=O)OCC)=NO3)cc2)CC1 (stereo not drawn) | 0.8 µg/mL (≈ 1.98 µM) | inactive | inactive | inactive
36 | CCOC(=O)C1=NOC(c2ccc(N3CCN(CC4CC4)CC3)cc2)C1 (stereo not drawn) | 12.5 µg/mL (≈ 35 µM) | inactive | inactive | inactive
37 | CC(=O)NCC1=NOC(c2ccc(N3CCN(Cc4ccccc4)CC3)cc2)C1 (stereo not drawn) | > 200 µg/mL | inactive | inactive | inactive
38 | O=C(O)C1=NOC(c2ccc(N3CCN(C(=O)NCCc4ccccc4)CC3)cc2)C1 (stereo not drawn) | > 200 µg/mL | inactive | inactive | inactive
39 | CCOC(=O)C1=NOC(c2ccc(N3CCNCC3)cc2)C1 (stereo not drawn) | 50 µg/mL (≈ 165 µM) | inactive | inactive | inactive
40 | CCOC(=O)C1=NOC(c2ccc(-c3ccco3)cc2)C1 (stereo not drawn) | 3.25 µg/mL (≈ 11.4 µM) | inactive | inactive | inactive
41 | CCOC(=O)C1=NOC(c2ccc(-c3ccccc3)cc2)C1 (stereo not drawn) | 100 µg/mL (≈ 339 µM) | inactive | inactive | inactive
42 | CCCNC(=O)C1=NOC(c2ccc(N3CCN(Cc4ccccc4)CC3)cc2)C1 (stereo not drawn) | 200 µg/mL (≈ 492 µM) | inactive | inactive | inactive
43 | O=C(O)C1=NOC(c2ccc(N3CCN(Cc4ccccc4)CC3)cc2)C1 (stereo not drawn) [listing 2 of 2 here] |  | inactive | inactive | inactive
44 | Cc1nnc(C2=NOC(c3ccc(N4CCN(Cc5ccccc5)CC4)cc3)C2)o1 (stereo not drawn) | 200 µg/mL (≈ 496 µM) | inactive | inactive | inactive
45 | [N-]=[N+]=NCC1=NOC(c2ccc(N3CCN(Cc4ccccc4)CC3)cc2)C1 (stereo not drawn) | 50 µg/mL (≈ 133 µM) | inactive | inactive | inactive
